In brackets after ≈: the same amount, converted by molar mass.
Biological target: T1, Bifunctional epoxide hydrolase 2 (Homo sapiens, UniProt P34913)
T1 sequence (P34913 whole entry): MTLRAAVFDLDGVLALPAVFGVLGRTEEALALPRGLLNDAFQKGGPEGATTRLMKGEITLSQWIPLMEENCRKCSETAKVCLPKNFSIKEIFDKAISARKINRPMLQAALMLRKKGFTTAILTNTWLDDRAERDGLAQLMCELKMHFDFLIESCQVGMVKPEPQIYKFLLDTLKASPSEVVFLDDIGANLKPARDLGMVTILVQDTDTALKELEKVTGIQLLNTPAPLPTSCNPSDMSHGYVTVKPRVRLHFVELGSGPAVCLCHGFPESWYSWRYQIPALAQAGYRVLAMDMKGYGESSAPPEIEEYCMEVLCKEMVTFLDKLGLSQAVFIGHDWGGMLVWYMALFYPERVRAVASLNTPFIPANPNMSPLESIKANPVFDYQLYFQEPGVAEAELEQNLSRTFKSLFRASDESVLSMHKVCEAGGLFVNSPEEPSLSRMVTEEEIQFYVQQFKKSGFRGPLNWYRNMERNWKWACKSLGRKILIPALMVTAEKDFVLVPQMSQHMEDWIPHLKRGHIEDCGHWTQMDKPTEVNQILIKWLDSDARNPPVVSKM
Test: Inhibition of recombinant human sEH expressed in baculovirus infected insect Sf9 cells using CMNPC as substrate assessed as 6-methoxy-2-naphthadehyde level after 10 mins by fluorescence assay
In short: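 Recombinant human sEH (6xHis-tagged, expressed in Sf9 cells, tag removed with TEV protease, purified by metal affinity then anion exchange; 1 nM) preincubated with compound in DMSO for 10 min in 25 mM Bis–Tris/HCl pH 7.0 at 30 °C. CMNPC substrate added (5 µM). 6-Methoxy-2-naphthaldehyde read at ex 330/em 465 nm over 10 min. IC50 by regression of ≥5 points; mean of three runs.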

| SMILES | IC50 [nM] |
| --- | --- |
| CCOP(=O)(OCC)C(Nc1ccc(CNC(=O)C23CC4CC(CC(C4)C2)C3)cc1)c1ccc(C#N)cc1 (stereo not given) | 108 |
| CCOP(=O)(OCC)C(Nc1ccc(COC(=O)C23CC4CC(CC(C4)C2)C3)cc1)C(C)(C)C (stereo not given) | > 1000 |
| CCOP(=O)(OCC)C(Nc1ccc(CNC(=O)C23CC4CC(CC(C4)C2)C3)cc1)c1ccc(C(C)(C)C)cc1 (stereo not given) | 192 |
| CCOP(=O)(OCC)C(Nc1ccc(CNC(=O)C23CC4CC(CC(C4)C2)C3)cc1)C1CC1 (stereo not given) | 21 |
| CCCC(Nc1ccc(CNC(=O)C23CC4CC(CC(C4)C2)C3)cc1)P(=O)(OCC)OCC (stereo not given) | 58 |
| CC(C)(C)C(Nc1ccc(CNC(=O)NC23CC4CC(CC(C4)C2)C3)cc1)P(=O)(OCC(F)(F)F)OCC(F)(F)F (stereo not given) | 3.8 |
| CCOP(=O)(OCC)C(Nc1ccc(CNC(=O)C2CCc3ccccc3C2)cc1)C(C)(C)C (stereo not given) | 3 |
| CC(C)COP(=O)(OCC(C)C)C(Nc1ccc(CNC(=O)C23CC4CC(CC(C4)C2)C3)cc1)C(C)(C)C (stereo not given) | 16 |
| CCOP(=O)(OCC)C(Nc1ccc(CCC(=O)NC23CC4CC(CC(C4)C2)C3)cc1)C(C)(C)C (stereo not given) | 43 |
| CCOP(=O)(OCC)C(Nc1ccc(CNC(=O)C2CCCCC2)cc1)C(C)(C)C (stereo not given) | 23 |
| CCOP(=O)(OCC)C(Nc1ccc(CNC(=O)C23CC4CC(CC(C4)C2)C3)cc1)c1ccc(OC)cc1 (stereo not given) | 199 |
| CCOP(=O)(OCC)C(Nc1ccc(CNC(=O)C23CC4CC(CC(C4)C2)C3)cc1)C1CCCCC1 (stereo not given) | 46 |
| CC(C)(C)C(Nc1ccc(CNC(=O)C23CC4CC(CC(C4)C2)C3)cc1)P(=O)(OCc1ccccc1)OCc1ccccc1 (stereo not given) | 42 |
| CCOP(=O)(OCC)C(Nc1ccc(CNC(=O)C23CC4CC(CC(C4)C2)C3)cc1)c1ccc(C(=O)OC)cc1 (stereo not given) | 230 |
| CC(C)(C)C(Nc1ccc(CNC(=O)C23CC4CC(CC(C4)C2)C3)cc1)P(=O)(OCC(F)(F)F)OCC(F)(F)F (stereo not given) | 30 |
| CC(C)COP(=O)(OCC(C)C)C(Nc1ccc(CNC(=O)NC23CC4CC(CC(C4)C2)C3)cc1)C(C)(C)C (stereo not given) | 1.8 |
| CCOP(=O)(OCC)C(Nc1ccc(CNC(=O)C23CC4CC(CC(C4)C2)C3)cc1)c1ccccc1 (stereo not given) | 45 |
| CC(C)(C)C(Nc1ccc(CNC(=O)NC23CC4CC(CC(C4)C2)C3)cc1)P(=O)(OCc1ccccc1)OCc1ccccc1 (stereo not given) | 2.6 |

| SMILES | IC50 [nM] |
| --- | --- |
| CCOP(=O)(OCC)C(Nc1ccc(CNC(=O)CC23CC4CC(CC(C4)C2)C3)cc1)C(C)(C)C (stereo not given) | 1.9 |
| CCCCOP(=O)(OCCCC)C(Nc1ccc(CNC(=O)C23CC4CC(CC(C4)C2)C3)cc1)C(C)(C)C (stereo not given) | 26 |
| CCOP(=O)(OCC)C(Nc1ccc(CCNC(=O)C23CC4CC(CC(C4)C2)C3)cc1)C(C)(C)C (stereo not given) | 8.2 |
| CCOP(=O)(OCC)C(Nc1ccc(CNC(=O)C23CC4CC(CC(C4)C2)C3)cc1)c1ccc2ccccc2c1 (stereo not given) | 186 |
| CCOP(=O)(OCC)C(Nc1ccc(CNC(=O)C23CC4CC(CC(C4)C2)C3)cc1)c1ccncc1 (stereo not given) | 185 |
| CCCCOP(=O)(OCCCC)C(Nc1ccc(CNC(=O)NC23CC4CC(CC(C4)C2)C3)cc1)C(C)(C)C (stereo not given) | 3 |
| CCOP(=O)(OCC)C(Nc1ccc(CNC(=O)Cc2ccc3ccccc3c2)cc1)C(C)(C)C (stereo not given) | 3.4 |
| CCOP(=O)(OCC)C(Nc1ccc(CNC(=O)c2ccc3cc(O)ccc3c2)cc1)C(C)(C)C (stereo not given) | 17 |
| CCOP(=O)(OCC)C(Nc1ccc(NC(=O)C23CC4CC(CC(C4)C2)C3)cc1)C(C)(C)C (stereo not given) | 37 |
| CC(C)OP(=O)(OC(C)C)C(Nc1ccc(CNC(=O)NC23CC4CC(CC(C4)C2)C3)cc1)C(C)(C)C (stereo not given) | 1.7 |
| CCOP(=O)(OCC)C(Nc1ccc(CNC(=O)NC23CC4CC(CC(C4)C2)C3)cc1)C(C)(C)C (stereo not given) | 0.96 |
| CCOP(=O)(OCC)C(Nc1ccc(CNC(=O)C23CC4CC(CC(C4)C2)C3)cc1)C(C)(C)C (stereo not given) | 5.1 |
| CCOP(=O)(OCC)C(Nc1ccc(CNC(=O)c2ccc(OC(F)(F)F)cc2)cc1)C(C)(C)C (stereo not given) | 24 |
| CCOP(=O)(OCC)C(Nc1ccc(CNC(=O)C23CC4CC(CC(C4)C2)C3)cc1)C(=O)c1ccccc1 (stereo not given) | 69 |
| CCOP(=O)(OCC)C(Nc1ccc(CNC(=O)C23CC4CC(CC(C4)C2)C3)cc1)c1ccc(C)cc1 (stereo not given) | 130 |
| CCOP(=O)(OCC)C(CC(C)(C)C)Nc1ccc(CNC(=O)C23CC4CC(CC(C4)C2)C3)cc1 (stereo not given) | 41 |
| CC(C)OP(=O)(OC(C)C)C(Nc1ccc(CNC(=O)C23CC4CC(CC(C4)C2)C3)cc1)C(C)(C)C (stereo not given) | 6.7 |
| CCOP(=O)(OCC)C(Nc1ccc(CNC(=O)C23CC4CC(CC(C4)C2)C3)cc1)c1ccc(F)cc1 (stereo not given) | 120 |

System: not listed separately
Test: Aqueous solubility of the compound in sodium phosphate buffer at pH 7.4 at 25 +/- 1.5 degC by light scattering method
Type: physicochemical
In short: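 Compound stock in DMSO added at varied concentrations to 0.1 M sodium phosphate pH 7.4, final DMSO:buffer 5:95 (v/v). Turbidity read as OD at 650 nm at 25 ± 1.5 °C. Signal-to-noise ≥2 counted as insoluble. Mean of three separate measurements.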

| SMILES | solubility kinetic [µM] |
| --- | --- |
| CCOP(=O)(OCC)C(Nc1ccc(CNC(=O)CC23CC4CC(CC(C4)C2)C3)cc1)C(C)(C)C (stereo not given) | 62 (≈ 31.3 µg/mL) |
| CCOP(=O)(OCC)C(Nc1ccc(CNC(=O)Cc2ccc3ccccc3c2)cc1)C(C)(C)C (stereo not given) | 78 (≈ 38.7 µg/mL) |
| CCOP(=O)(OCC)C(Nc1ccc(CNC(=O)NC23CC4CC(CC(C4)C2)C3)cc1)C(C)(C)C (stereo not given) | 78 (≈ 39.4 µg/mL) |
| CCOP(=O)(OCC)C(Nc1ccc(CNC(=O)C23CC4CC(CC(C4)C2)C3)cc1)C(C)(C)C (stereo not given) | 125 (≈ 61.3 µg/mL) |
